Measured values from ChEMBL document CHEMBL1268976, “Stereocontrolled facile synthesis and antimicrobial activity of oximes and oxime ethers of diversely substituted bispidines” (2010).
Converted amounts (≈) assume the structure as drawn.

Columns and labels:
Type in all cases: functional
Candida albicans = experiment: Antifungal activity against Candida albicans by broth microdilution method
How it was run: (§1)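 Fungal panel of Candida albicans, Candida parapsilosis, Aspergillus niger and Cryptococcus neoformans, tested in vitro by standard NCCLS broth microdilution. The yeast susceptibility reference cited is M27-A.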

Cryptococcus neoformans = experiment: Antimicrobial activity against Cryptococcus neoformans by broth microdilution method; how it was run: as §1
Staphylococcus aureus = experiment: Antibacterial activity against Staphylococcus aureus by broth microdilution method
How it was run: (§2)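 In vitro broth microdilution following the NCCLS standard for bacteria (M7-A5). The test panel was Bacillus subtilis, Staphylococcus aureus, Klebsiella pneumoniae and Pseudomonas aeruginosa.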

Pseudomonas aeruginosa = experiment: Antibacterial activity against Pseudomonas aeruginosa by broth microdilution method; how it was run: as §2
Aspergillus niger = experiment: Antifungal activity against Aspergillus niger by broth microdilution method; how it was run: as §1
Bacillus subtilis = experiment: Antibacterial activity against Bacillus subtilis by broth microdilution method; how it was run: as §2
Candida parapsilosis = experiment: Antifungal activity against Candida parapsilosis by broth microdilution method; details: Lodderomyces parapsilosis; how it was run: as §1
Klebsiella pneumoniae = experiment: Antibacterial activity against Klebsiella pneumoniae by broth microdilution method; how it was run: as §2

Row | Compound | MIC90 (Candida albicans) [µg/mL] | MIC90 (Cryptococcus neoformans) [µg/mL] | MIC90 (Staphylococcus aureus) [µg/mL] | MIC90 (Pseudomonas aeruginosa) [µg/mL] | MIC90 (Aspergillus niger) [µg/mL] | MIC90 (Bacillus subtilis) [µg/mL] | MIC90 (Candida parapsilosis) [µg/mL] | MIC90 (Klebsiella pneumoniae) [µg/mL]
1 | CON=C1C2C(c3ccccc3F)NC(c3ccccc3F)C1C(c1ccccc1F)NC2c1ccccc1F (centres undefined) | 8 (≈ 14.7 µM) | > 128 | 64 (≈ 117 µM) | 4 (≈ 7.33 µM) | 4 (≈ 7.33 µM) | 32 (≈ 58.7 µM) | 64 (≈ 117 µM) | 16 (≈ 29.3 µM)
2 | CCOc1ccc(C2NC(c3ccc(OCC)cc3)C3C(=NO)C2C(c2ccc(OCC)cc2)NC3c2ccc(OCC)cc2)cc1 (centres undefined) | > 128 | 64 (≈ 101 µM) | > 128 | 32 (≈ 50.3 µM) | 16 (≈ 25.2 µM) | > 128 | > 128 | 32 (≈ 50.3 µM)
3 | ON=C1C2C(c3cccc(Oc4ccccc4)c3)NC(c3cccc(Oc4ccccc4)c3)C1C(c1cccc(Oc3ccccc3)c1)NC2c1cccc(Oc2ccccc2)c1 (centres undefined) | 128 (≈ 155 µM) | > 128 | > 128 | > 128 | > 128 | > 128 | 128 (≈ 155 µM) | > 128
4 | COc1cccc(C2NC(c3cccc(OC)c3)C3C(=NO)C2C(c2cccc(OC)c2)NC3c2cccc(OC)c2)c1 (centres undefined) | > 128 | > 128 | > 128 | 128 (≈ 221 µM) | 64 (≈ 110 µM) | > 128 | > 128 | > 128
5 | CON=C1C2C(c3ccccc3Cl)NC(c3ccccc3Cl)C1C(c1ccccc1Cl)NC2c1ccccc1Cl (centres undefined) | 16 (≈ 26.2 µM) | 16 (≈ 26.2 µM) | 16 (≈ 26.2 µM) | 16 (≈ 26.2 µM) | 2 (≈ 3.27 µM) | > 128 | > 128 | 4 (≈ 6.54 µM)
6 | CCCCOc1ccc(C2NC(c3ccc(OCCCC)cc3)C3C(=NOC)C2C(c2ccc(OCCCC)cc2)NC3c2ccc(OCCCC)cc2)cc1 (centres undefined) | > 128 | 32 (≈ 42 µM) | > 128 | 64 (≈ 84 µM) | 32 (≈ 42 µM) | > 128 | > 128 | 64 (≈ 84 µM)
7 | CCCOc1ccc(C2NC(c3ccc(OCCC)cc3)C3C(=NO)C2C(c2ccc(OCCC)cc2)NC3c2ccc(OCCC)cc2)cc1 (centres undefined) | > 128 | 32 (≈ 46.2 µM) | > 128 | 64 (≈ 92.5 µM) | 32 (≈ 46.2 µM) | > 128 | > 128 | 64 (≈ 92.5 µM)
8 | CCOc1ccccc1C1NC(c2ccccc2OCC)C2C(=NOC)C1C(c1ccccc1OCC)NC2c1ccccc1OCC (centres undefined) | > 128 | 16 (≈ 24.6 µM) | > 128 | 32 (≈ 49.2 µM) | 16 (≈ 24.6 µM) | > 128 | 64 (≈ 98.5 µM) | > 128
9 | ON=C1C2C(c3cccc(Br)c3)NC(c3cccc(Br)c3)C1C(c1cccc(Br)c1)NC2c1cccc(Br)c1 (centres undefined) | > 128 | > 128 | > 128 | > 128 | > 128 | > 128 | > 128 | > 128
10 | CSc1ccc(C2NC(c3ccc(SC)cc3)C3C(=NO)C2C(c2ccc(SC)cc2)NC3c2ccc(SC)cc2)cc1 (centres undefined) | 32 (≈ 49.7 µM) | 32 (≈ 49.7 µM) | > 128 | 16 (≈ 24.8 µM) | 16 (≈ 24.8 µM) | > 128 | 32 (≈ 49.7 µM) | 32 (≈ 49.7 µM)
11 | ON=C1C2C(c3ccc(Br)cc3)NC(c3ccc(Br)cc3)C1C(c1ccc(Br)cc1)NC2c1ccc(Br)cc1 (centres undefined) | > 128 | > 128 | > 128 | > 128 | > 128 | 64 (≈ 82.6 µM) | 32 (≈ 41.3 µM) | 128 (≈ 165 µM)
12 | CON=C1C2C(c3cccc(OC)c3)NC(c3cccc(OC)c3)C1C(c1cccc(OC)c1)NC2c1cccc(OC)c1 (centres undefined) | 128 (≈ 216 µM) | 128 (≈ 216 µM) | 128 (≈ 216 µM) | 64 (≈ 108 µM) | 16 (≈ 26.9 µM) | > 128 | > 128 | > 128
13 | ON=C1C2C(c3ccc(F)cc3)NC(c3ccc(F)cc3)C1C(c1ccc(F)cc1)NC2c1ccc(F)cc1 (centres undefined) | 4 (≈ 7.53 µM) | 128 (≈ 241 µM) | 16 (≈ 30.1 µM) | 32 (≈ 60.2 µM) | 4 (≈ 7.53 µM) | 64 (≈ 120 µM) | > 128 | 64 (≈ 120 µM)
14 | GENTAMICIN |  |  | 4 | 16 |  | 16 |  | 2
15 | CCc1ccc(C2NC(c3ccc(CC)cc3)C3C(=NO)C2C(c2ccc(CC)cc2)NC3c2ccc(CC)cc2)cc1 (centres undefined) | > 128 | > 128 | > 128 | 32 (≈ 56 µM) | > 128 | > 128 | 64 (≈ 112 µM) | > 128
16 | ON=C1C2C(c3ccccc3Cl)NC(c3ccccc3Cl)C1C(c1ccccc1Cl)NC2c1ccccc1Cl (centres undefined) | 16 (≈ 26.8 µM) | 16 (≈ 26.8 µM) | 64 (≈ 107 µM) | 16 (≈ 26.8 µM) | 8 (≈ 13.4 µM) | > 128 | > 128 | 32 (≈ 53.6 µM)
